Source: ChEMBL document CHEMBL1932925, “Synthesis, biological evaluation, and molecular docking studies of cinnamic acyl 1,3,4-thiadiazole amide derivatives as novel antitubulin agents” (Bioorg Med Chem, 2012)
Converted amounts (≈) assume the structure as drawn.

Key:
A549 = assay: Antiproliferative activity against human A549 cells after 48 hrs by MTT assay; format: functional, cell-based; conditions: A549, 48 h
Summary of the method: (§1)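 Cells diluted to 2×10^4 cells mL⁻¹ in complete medium, plated and held 24 h at 37 °C, 5% CO₂ before dosing at pre-set concentrations. After 48 h exposure, MTT (2.5 mg mL⁻¹ in PBS) added for 4 h, then SDS–isobutyl alcohol–HCl extraction solution overnight at 37 °C. Absorbance read at 570 nm. Three replicate wells per concentration, each assay run at least three times.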

[1] = Inhibition of bovine brain tubulin polymerization preincubated for 10 mins measured after 20 mins; design: species or system Bos taurus
Summary of the method: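 Tubulin purified from bovine brain, used at 10 µM in glutamate buffer and preincubated with varying compound concentrations at 30 °C, then cooled to 0 °C. GTP added and mixtures warmed to 30 °C in a recording spectrophotometer, with assembly followed turbidimetrically.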

MCF7 [2] = assay: Antiproliferative activity against human MCF7 cells after 48 hrs by MTT assay; format: functional, cell-based; conditions: MCF7, 48 h; summary of the method: as §1
MCF7 [3] = assay: Induction of cell cycle arrest in human MCF7 cells assessed as accumulation at G0/G1 phase at 5 ug/ml after 24 hrs by flow cytometric analysis (reference value: 66%); format: functional
MCF7 [4] = assay: Induction of cell cycle arrest in human MCF7 cells assessed as accumulation at G2/M phase at 5 ug/ml after 24 hrs by flow cytometric analysis (reference value: 18%); format: functional
MCF7 [5] = assay: Induction of cell cycle arrest in human MCF7 cells assessed as accumulation at S phase at 5 ug/ml after 24 hrs by flow cytometric analysis (reference value: 12%); format: functional

SMILES | IC50 (A549) [µg/mL] | IC50 [1] [µg/mL] | IC50 (MCF7 [2]) [µg/mL] | Activity (MCF7 [3]) [%] | Activity (MCF7 [4]) [%] | Activity (MCF7 [5]) [%]
O=C(/C=C/c1ccccc1)Nc1nnc(-c2ccccc2)s1 | 1.75 (≈ 5.69 µM) | 5.68 (≈ 18.5 µM) | 1.47 (≈ 4.78 µM) | – | – | –
O=C(/C=C/c1ccccc1)Nc1nnc(-c2ccc(Cl)cc2)s1 | 2.02 (≈ 5.91 µM) | 6.56 (≈ 19.2 µM) | 1.42 (≈ 4.15 µM) | – | – | –
O=C(/C=C/c1ccc(F)cc1)Nc1nnc(-c2ccc(Cl)cc2)s1 | 2.06 (≈ 5.73 µM) | 7.08 (≈ 19.7 µM) | 1.58 (≈ 4.39 µM) | – | – | –
Cc1ccc(/C=C/C(=O)Nc2nnc(-c3ccc(Cl)cc3)s2)cc1 | 1.25 (≈ 3.51 µM) | 4.79 (≈ 13.5 µM) | 1.44 (≈ 4.05 µM) | – | – | –
COc1ccc(/C=C/C(=O)Nc2nnc(-c3ccc(Cl)cc3)s2)cc1 | 1.38 (≈ 3.71 µM) | 5.68 (≈ 15.3 µM) | 0.91 (≈ 2.45 µM) | – | – | –
O=C(/C=C/c1ccccc1)Nc1nnc(-c2ccc(Br)cc2)s1 | 2.18 (≈ 5.64 µM) | 7.05 (≈ 18.3 µM) | 1.5 (≈ 3.88 µM) | – | – | –
O=C(/C=C/c1ccc(F)cc1)Nc1nnc(-c2ccc(Br)cc2)s1 | 2.83 (≈ 7 µM) | 8.66 (≈ 21.4 µM) | 1.49 (≈ 3.69 µM) | – | – | –
Cc1ccc(/C=C/C(=O)Nc2nnc(-c3ccc(Br)cc3)s2)cc1 | 1.51 (≈ 3.77 µM) | 5.02 (≈ 12.5 µM) | 1.32 (≈ 3.3 µM) | – | – | –
COc1ccc(/C=C/C(=O)Nc2nnc(-c3ccc(Br)cc3)s2)cc1 | 1.04 (≈ 2.5 µM) | 4.11 (≈ 9.87 µM) | 1.13 (≈ 2.71 µM) | – | – | –
Cc1ccc(-c2nnc(NC(=O)/C=C/c3ccccc3)s2)cc1 | 1.38 (≈ 4.29 µM) | 4.83 (≈ 15 µM) | 1.19 (≈ 3.7 µM) | – | – | –
Cc1ccc(-c2nnc(NC(=O)/C=C/c3ccc(F)cc3)s2)cc1 | 1.23 (≈ 3.62 µM) | 5.08 (≈ 15 µM) | 1.27 (≈ 3.74 µM) | – | – | –
Cc1ccc(/C=C/C(=O)Nc2nnc(-c3ccc(C)cc3)s2)cc1 | 1.08 (≈ 3.22 µM) | 4.15 (≈ 12.4 µM) | 0.61 (≈ 1.82 µM) | – | – | –
COc1ccc(/C=C/C(=O)Nc2nnc(-c3ccc(C)cc3)s2)cc1 | 0.66 (≈ 1.88 µM) | 2.64 (≈ 7.51 µM) | 0.35 (≈ 0.996 µM) | – | – | –
COc1ccc(-c2nnc(NC(=O)/C=C/c3ccccc3)s2)cc1 | 0.68 (≈ 2.02 µM) | 3.08 (≈ 9.13 µM) | 0.78 (≈ 2.31 µM) | – | – | –
COc1ccc(-c2nnc(NC(=O)/C=C/c3ccc(F)cc3)s2)cc1 | 0.75 (≈ 2.11 µM) | 3.05 (≈ 8.58 µM) | 0.85 (≈ 2.39 µM) | – | – | –
COc1ccc(-c2nnc(NC(=O)/C=C/c3ccc(C)cc3)s2)cc1 | 0.58 (≈ 1.65 µM) | 2.56 (≈ 7.28 µM) | 0.31 (≈ 0.882 µM) | – | – | –
COc1ccc(/C=C/C(=O)Nc2nnc(-c3ccc(OC)cc3)s2)cc1 | 0.52 (≈ 1.42 µM) | 1.16 (≈ 3.16 µM) | 0.28 (≈ 0.762 µM) | 2 | 68 | 2
COc1cc2c(c(OC)c1OC)-c1ccc(OC)c(=O)cc1[C@@H](NC(C)=O)CC2 [COLCHICINE] | 0.75 (≈ 1.88 µM) | – | 0.53 (≈ 1.33 µM) | 2 | 79 | 3
COc1ccc(/C=C\c2cc(OC)c(OC)c(OC)c2)cc1O [COMBRETASTATIN A4] | 0.55 (≈ 1.74 µM) | 0.81 (≈ 2.56 µM) | 0.41 (≈ 1.3 µM) | – | – | –

Continued, in another order:

IC50 (A549) [µg/mL] | IC50 [1] [µg/mL] | IC50 (MCF7 [2]) [µg/mL] | SMILES | Activity (MCF7 [3]) [%] | Activity (MCF7 [4]) [%] | Activity (MCF7 [5]) [%]
1.82 (≈ 5.59 µM) | 5.87 (≈ 18 µM) | 1.45 (≈ 4.46 µM) | O=C(/C=C/c1ccc(F)cc1)Nc1nnc(-c2ccccc2)s1 | – | – | –
1.78 (≈ 4.74 µM) | 5.52 (≈ 14.7 µM) | 1.52 (≈ 4.05 µM) | O=C(/C=C/c1ccc(C(F)(F)F)cc1)Nc1nnc(-c2ccccc2)s1 | – | – | –
1.58 (≈ 4.92 µM) | 4.49 (≈ 14 µM) | 1.23 (≈ 3.83 µM) | Cc1ccc(/C=C/C(=O)Nc2nnc(-c3ccccc3)s2)cc1 | – | – | –
0.76 (≈ 2.25 µM) | 3.02 (≈ 8.95 µM) | 0.83 (≈ 2.46 µM) | COc1ccc(/C=C/C(=O)Nc2nnc(-c3ccccc3)s2)cc1 | – | – | –
3.09 (≈ 7.54 µM) | 7.83 (≈ 19.1 µM) | 1.65 (≈ 4.03 µM) | O=C(/C=C/c1ccc(C(F)(F)F)cc1)Nc1nnc(-c2ccc(Cl)cc2)s1 | – | – | –
4.68 (≈ 10.3 µM) | 10.6 (≈ 23.3 µM) | 1.58 (≈ 3.48 µM) | O=C(/C=C/c1ccc(C(F)(F)F)cc1)Nc1nnc(-c2ccc(Br)cc2)s1 | – | – | –
1.61 (≈ 4.13 µM) | 5.16 (≈ 13.3 µM) | 1.1 (≈ 2.82 µM) | Cc1ccc(-c2nnc(NC(=O)/C=C/c3ccc(C(F)(F)F)cc3)s2)cc1 | – | – | –
0.69 (≈ 1.7 µM) | 3.17 (≈ 7.82 µM) | 0.79 (≈ 1.95 µM) | COc1ccc(-c2nnc(NC(=O)/C=C/c3ccc(C(F)(F)F)cc3)s2)cc1 | – | – | –
